Active and inactive are the calls of the source. The calls are words filed in the database; no cut-off is given here.
Assays:
[1] = target: T1, N(G),N(G)-dimethylarginine dimethylaminohydrolase 1 (Homo sapiens, UniProt O94760); assay: Inhibition of human recombinant His6-tagged DDAH1 expressed in Escherichia coli BL21(DE3) using S-methyl-L-thiocitrulline as substrate at 100 uM by CPM-based fluorescence spectrophotometry
In short: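 Primary HTS run in duplicate. Compound at 100 μM with human DDAH-1 (20 nM), S-methyl-L-thiocitrulline (0.4 μM) and CPM (3.5 μM) in K2HPO4 172 mM, KCl 172 mM, EDTA 2 mM, Tween-20 0.02%, DMSO 1%, pH 7.3. Enzyme–compound preincubation 10 min.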

Pseudomonas aeruginosa [2] = assay: Inhibition of Pseudomonas aeruginosa His6-tagged DDAH expressed in Escherichia coli BL21(DE3) using S-methyl-Lthiocitrulline as substrate at 100 uM measured every 20 secs for 10 mins
Pseudomonas aeruginosa [3] = assay: Ratio of Kinact to KI for Pseudomonas aeruginosa His6-tagged DDAH expressed in Escherichia coli BL21(DE3) using S-methyl-Lthiocitrulline as substrate up to 1 mM measured every 20 secs for 10 mins by fluorescence spectrophotometry
[4] = target: T1, N(G),N(G)-dimethylarginine dimethylaminohydrolase 1; assay: Inhibition of human recombinant His6-tagged DDAH1 expressed in Escherichia coli BL21(DE3) using Nomega,Nomega-dimethyl-L-arginine as substrate at 400 uM by colorimetric ureido derivitization assay; settings: TDE = time-dependent effect
[5] = target: T1, N(G),N(G)-dimethylarginine dimethylaminohydrolase 1; assay: Inhibition of human recombinant His6-tagged DDAH1 expressed in Escherichia coli BL21(DE3) using Nomega,Nomega-dimethyl-L-arginine as substrate at 400 uM incubated for 10 to 20 mins prior to substrate addition measured after 1 to 2 hrs by colorimetric ureido derivitization assay in presence of 2 mM reduced glutathione
In short: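 Compound (400 μM) preincubated 10–20 min at room temperature with human DDAH-1 (1 μM) and reduced glutathione (2 mM) in Reaction Buffer, pH 7.3. ADMA (300 μM) then added; 1–2 h at room temperature, HCl quench (1 M final), colorimetric ureido derivatization. Inhibition compared against assays without glutathione.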

[6] = target: T1, N(G),N(G)-dimethylarginine dimethylaminohydrolase 1; assay: Inhibition of human recombinant His6-tagged DDAH1 expressed in Escherichia coli BL21(DE3) using Nomega,Nomega-dimethyl-L-arginine as substrate at 400 uM after 1 to 2 hrs by colorimetric ureido derivitization assay
In short: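 Rapid-onset secondary assay. Compound (400 μM) mixed with ADMA (300 μM, 2.5-fold over KM) in Reaction Buffer (Na2HPO4 172 mM, KCl 172 mM, Tween-20 0.02%, EDTA 2 mM, pH 7.3). Started with human DDAH-1 (1 μM final), run 1–2 h, quenched with HCl (1 M final). Ureido product read colorimetrically; ≥20% inhibition counted as a hit.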

[7] = target: T1, N(G),N(G)-dimethylarginine dimethylaminohydrolase 1; assay: Reversible inhibition of human recombinant His6-tagged DDAH1 expressed in Escherichia coli BL21(DE3) using 1 mM Nomega,Nomega-dimethyl-L-arginine as substrate incubated up to 120 mins prior to substrate addition measured after 120 mins by colorimetric ureido derivitization assay
In short: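 Human DDAH-1 (30 μM) incubated at room temperature with compound (0–2 mM) in Na2HPO4 100 mM, NaCl 100 mM, EDTA 2 mM, Tween-20 0.02%, pH 7.25, with or without reduced glutathione (2 mM). After 0–120 min, diluted 40-fold into ADMA (1 mM) in the same buffer. Incubated a further 120 min, quenched with HCl (300 mM final), and L-citrulline read colorimetrically.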

[8] = target: T1, N(G),N(G)-dimethylarginine dimethylaminohydrolase 1; assay: Competitive inhibition of human recombinant His6-tagged DDAH1 expressed in Escherichia coli BL21(DE3) using Nomega,Nomega-dimethyl-L-arginine as substrate after 80 mins by double-reciprocal plot analysis
[9] = target: T1, N(G),N(G)-dimethylarginine dimethylaminohydrolase 1; assay: Inhibition of human recombinant His6-tagged DDAH1 expressed in Escherichia coli BL21(DE3) using Nomega,Nomega-dimethyl-L-arginine as substrate after 80 mins by colorimetric ureido derivitization assay
Pseudomonas aeruginosa [10] = assay: Inhibition of Pseudomonas aeruginosa His6-tagged DDAH expressed in Escherichia coli BL21(DE3) using S-methyl-Lthiocitrulline as substrate up to 1 mM measured every 20 secs for 10 mins by fluorescence spectrophotometry

T1 sequence (O94760 whole entry): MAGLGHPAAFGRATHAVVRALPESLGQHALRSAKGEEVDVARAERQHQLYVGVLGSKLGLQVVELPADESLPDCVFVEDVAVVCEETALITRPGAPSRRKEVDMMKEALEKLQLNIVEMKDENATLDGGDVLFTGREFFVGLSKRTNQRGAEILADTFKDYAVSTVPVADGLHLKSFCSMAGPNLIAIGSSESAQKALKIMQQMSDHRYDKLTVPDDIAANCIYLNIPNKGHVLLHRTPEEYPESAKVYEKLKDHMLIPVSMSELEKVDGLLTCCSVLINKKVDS

SMILES | inhibition [1] [%] | inhibition (Pseudomonas aeruginosa [2]) [%] | Ratio (Pseudomonas aeruginosa [3]) [M⁻¹ s⁻¹] | inhibition [4] | inhibition [5] [%] | inhibition [6] [%] | inhibition [7] | Ki [8] [µM] | IC50 [9] [µM] | inhibition (Pseudomonas aeruginosa [10])
Cc1cc(Br)ccn1 | 55 | 89 | 4.8 | tde | 95 | 74 | – | – | – | –
CCc1nc2ccccc2[nH]1 | 4 | 1 | – | – | 25 | 36 | Active | 800 | 1400 | inactive
NCCSc1nc2ccccc2o1 | – | – | – | – | 23 | 21 | Active | 1700 | 2700 | –
OCc1cc(Cl)ccn1 | 17 | 50 | 0.65 | tde | 46 | 56 | – | – | – | –
